The values that follow come from ChEMBL document CHEMBL1137291, “p38 MAP kinase inhibitors. Part 5: discovery of an orally bio-available and highly efficacious compound based on the 7-amino-naphthyridone scaffold” (Bioorg Med Chem Lett, 2006).

Structures are written as SMILES.

Data set [1] can be described thus: Cmax in Sprague-Dawley rat at 1 mg/kg, po. The data set is classed as ADME, organism-based. Set-up: dose 1 mg/kg, route oral. Particulars: in vivo. The method, boiled down: (§1)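 Sprague-Dawley rats (male where specified) were dosed orally at 1 mpk, in one case as a 0.5% methylcellulose suspension. Plasma exposure was followed to give oral bioavailability, AUC, C_max and half-life.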

The subject of data set [2] is THP-1. Description: Inhibition of TNFalpha release from LPS-stimulated human monocyte THP1 cells. It is filed as functional, cell-based.
Data set [3] in a line: Half life in Sprague-Dawley rat at 1 mg/kg, po. The data set is classed as ADME, organism-based. Details: dose 1 mg/kg, route oral. Particulars: in vivo. The method, boiled down:
as §1

Data set [4] is described as follows: Bioavailability in Sprague-Dawley rat at 1 mg/kg, po. The data set is classed as ADME, organism-based. Particulars: in vivo. A digest of the protocol: as §1
For data set [5], the system named is Rattus norvegicus. The data set can be described thus: Inhibition of TNFalpha production in rat LPS challenge model at 3 mg/kg, po after 24 hrs. The data set is classed as functional.
For data set [6], the system named is Blood. Description: Inhibition of LPS-stimulated TNFalpha release in human whole blood. It is filed as functional, tissue-based.
Data set [7] in a line: Clearance in Sprague-Dawley rat at 1 mg/kg. It is filed as ADME, organism-based. Set-up: dose 1 mg/kg. Particulars: in vivo.
For data set [8], the system named is Rattus norvegicus. The data set can be described thus: Inhibition of paw swelling in AIA Lewis rat at 3 mg/kg, po after 21 days. Particulars: 504 h. The data set is classed as functional. The method, boiled down: (§2)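 Seven-week-old female Lewis rats had adjuvant injected into the left hind paw on day 0. Disease developed over 12 days, then rats were dosed orally at 0.1, 0.3, 1 or 3 mpk once daily for ten days. On days 0, 12 and 21 they were weighed, paw volumes measured and radiographs taken. Swelling of the secondary paw was scored.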

The subject of data set [9] is Rattus norvegicus. Description: Inhibition of TNF-alpha production in rat LPS challenge model at 0.3 mg/kg, po after 24 hrs. It is filed as functional.
Data set [10] can be described thus: Volume of distribution in rhesus macaque. It is filed as ADME, organism-based, Macaca mulatta. Particulars: rhesus monkey, in vivo; read-out: Vdss.
For data set [11], the system named is Rattus norvegicus. The data set can be described thus: Inhibition of paw swelling in AIA Lewis rat at 1 mg/kg, po after 21 days. The data set is classed as functional. Particulars: 504 h. A digest of the protocol:
as §2

Data set [12] is described as follows: Oral bioavailability in rhesus macaque. The data set is classed as ADME, organism-based, Macaca mulatta. As to conditions: rhesus monkey, in vivo.
Data set [13] can be described thus: Cmax in Sprague-Dawley rat at 1 mg/kg. The data set is classed as ADME, organism-based. Particulars: in vivo. Set-up: dose 1 mg/kg. A digest of the protocol:
as §1

In data set [14] the test system is Rattus norvegicus. The data set can be described thus: Inhibition of TNFalpha production in rat LPS challenge model at 3 mg/kg, po after 6 hrs. The data set is classed as functional.
Data set [15] in a line: Volume of distribution in Sprague-Dawley rat at 1 mg/kg. The data set is classed as ADME, organism-based. Details: dose 1 mg/kg. Particulars: in vivo, read-out: Vdss.
The test system of data set [16] is Rattus norvegicus. The data set can be described thus: Inhibition of TNFalpha production in rat LPS challenge model at 0.1 mg/kg, po after 24 hrs. The data set is classed as functional.
Data set [17] deals with Rattus norvegicus. Description: Inhibition of TNFalpha production in rat LPS challenge model at 3 mg/kg, po after 16 hrs. The data set is classed as functional.
Data set [18] relates to Rattus norvegicus. Description: Inhibition of paw swelling in AIA Lewis rat at 0.1 mg/kg, po after 21 days. Particulars: 504 h. It is filed as functional. A digest of the protocol: as §2
Data set [19] concerns Rattus norvegicus. The data set can be described thus: Inhibition of TNF-alpha production in rat LPS challenge model at 1 mg/kg, po after 24 hrs. It is filed as functional.
A short description of data set [20]: Oral bioavailability in Sprague-Dawley rat. The data set is classed as ADME, organism-based. Particulars: in vivo. A digest of the protocol: as §1
Data set [21] has as its system Mus musculus. The data set can be described thus: Inhibition of TNFalpha production in BALB/c mouse at 0.3 mg/kg up to 24hrs. The data set is classed as functional. The method, boiled down:
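Female Balb/c mice aged 12–16 weeks were given compound orally in 0.5% methylcellulose 22.5 h before LPS challenge. They were sacrificed 1.5 h after challenge, and plasma TNF-a was measured by ELISA.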

For data set [22], the species on record is Rattus norvegicus. Description: Inhibition of paw swelling in AIA Lewis rat after 21 days. Particulars: 504 h. It is filed as functional. The method, boiled down:
as §2

Data set [23] in a line: Clearance in rhesus macaque. It is filed as ADME, organism-based, Macaca mulatta. As to conditions: rhesus monkey, in vivo.
Data set [24] can be described thus: Half life in Sprague-Dawley rat at 1 mg/kg. Details: dose 1 mg/kg. Particulars: in vivo. It is filed as ADME, organism-based. A digest of the protocol: as §1
Data set [25] in a line: Half life in rhesus macaque. The data set is classed as ADME, organism-based, Macaca mulatta. Particulars: rhesus monkey, in vivo.
In data set [26] the test system is Rattus norvegicus. The data set can be described thus: Inhibition of paw swelling in AIA Lewis rat at 0.3 mg/kg, po after 21 days. It is filed as functional. As to conditions: 504 h. A digest of the protocol:
as §2

For data set [27], the system named is Rattus norvegicus. Description: Reduction of TNFalpha production in rat LPS challenge model at 10 mg/kg, po after 3 hrs. The data set is classed as functional. Set-up: scale not given: the % may be the effect or the level left.
The nature of data set [28]: Cmax in rat. The data set is classed as ADME, organism-based. As to conditions: in vivo. The method, boiled down: as §1
Data set [29] can be described thus: Oral bioavailability in rat. The data set is classed as ADME, organism-based. As to conditions: in vivo. A digest of the protocol: as §1
A short description of data set [30]: Half life in rat. The data set is classed as ADME, organism-based. Particulars: in vivo. The method, boiled down: as §1

Consider `O=c1ccc2c(-c3ccc(F)cc3F)[n+]([O-])ccc2n1-c1c(Cl)cccc1Cl`, for which the Cmax in data set [1] was 3.5 µM. In addition, in data set [2], the IC50 worked out at 200 nM. The compound further gave a half-life in data set [3] of 9.9 h. The bioavailability in data set [4] came to 98%. The same compound registered an inhibition in vivo at 3 mg/kg in data set [5] of 80%.

With `O=c1ccc2c(-c3ccc(F)cc3F)nccc2n1-c1c(F)cccc1F`, the IC50 in [2] stood at 7 nM; in [6], 145 nM.

With `O=c1ccc2c(-c3ccc(F)cc3F)nccc2n1-c1ccccc1Cl`, the values for the IC50 in data set [2] and in [6] were 40.5 nM and 86.1 nM, respectively.

As for `Nc1cc2c(ccc(=O)n2-c2c(F)cccc2F)c(-c2ccc(F)cc2F)n1`, the clearance was determined as 1.6 mL/min/kg in data set [7] and 1.3 mL/min/kg in [23]. The inhibition in vivo at 3 mg/kg in [8] worked out at 80%; in data set [14] it was 97%; in [17], 95%; in [5], 92%. Further, the inhibition in vivo at 0.3 mg/kg in data set [9] was 75%; in data set [21] it was above 90%; in data set [26], 54%. The Vd in data set [10] and in data set [15] was 0.9 L/kg each time. Also, the inhibition in vivo at 1 mg/kg in data set [11] came to 65%; in [19] it was 79%; in [19] (read-out: Inhibition) it was 79%. The bioavailability in data set [12] is 22%; in data set [20] it was 68%. The compound also displayed a Cmax in data set [13] of 3.5 µM. Also, the results for the IC50 in data set [2] and in [6] were 0.69 nM and 34 nM, respectively. Moreover, the inhibition in vivo at 0.1 mg/kg stood at 53% in data set [16] and 38% in data set [18]. In [22], this compound had an ED50 of 0.22 mg/kg. The half-life in data set [24] was 6.5 h; in [25], 11.6 h.

In the case of `O=c1ccc2c(-c3ccc(F)cc3F)nc(O)cc2n1-c1c(F)cccc1F`, the IC50 in [2] is 4.5 nM; in data set [6] it was 121 nM. The same compound yielded an Activity in data set [27] of 70%.

Take `CNc1cc2c(ccc(=O)n2-c2c(F)cccc2F)c(-c2ccc(F)cc2F)n1`: the concentration for half-maximal inhibition (IC50) turned out to be 7.3 nM in data set [2] and 73 nM in [6].

For `O=c1ccc2c(-c3ccc(F)cc3F)nccc2n1-c1c(Cl)cccc1Cl`, the inhibition in vivo at 3 mg/kg in data set [14] was 61%; in data set [17] it was 37%; in data set [5], 27%. The IC50 in data set [2] was 6.6 nM; in data set [6], 101 nM. Also, in data set [28], the Cmax was 1 µM. For the same compound, the bioavailability in [29] came to 57%. The compound also showed a half-life in data set [30] of 2 h.
